Results reported in ChEMBL document CHEMBL3632599, “2-((Benzimidazol-2-yl)thio)-1-arylethan-1-ones: Synthesis, crystal study and cancer stem cells CD133 targeting potential” (Eur J Med Chem, 2015).
Active and inactive are the calls of the source. The calls are words filed in the database; no cut-off is given here.

Legend:
HT-29 [1] = assay: Cytotoxicity against human HT-29 cells assessed as growth inhibition after 48 hrs by WST-1 assay; assay type: functional, cell-based; conditions: HT-29, 48 h
Outline: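 HT-29 human colon cancer cells kept in RPMI 1640 with 10% FBS, penicillin, streptomycin and 2 mmol/L L-glutamine. Seeded at 0.4*10⁴/well, left overnight, then medium replaced with fresh medium holding the test concentrations for 48 h. WST-1 added, 4 h at 37 °C, formazan read at 450 nm. IC₅₀ taken relative to untreated controls; mean ± SD of three separate experiments.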

HT-29 [2] = assay: Inhibition of cell surface expression of CD133 in human HT-29 cells at 10 uM by flow cytometric analysis relative to control; assay type: functional
Outline: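 HT-29 cells exposed to compound at 10 µM, then harvested, washed and stained with APC-conjugated anti-CD133 monoclonal antibody. Analysed by flow cytometry (BD LSR II), with debris and cell clusters excluded by forward- and side-scatter gating. Reported as % inhibition of […] relative to untreated cells; mean ± SD of three separate experiments.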

SMILES | IC50 (HT-29 [1]) [µM] | inhibition at 10 µM (HT-29 [2]) [%] | inhibition (HT-29 [2])
COc1ccc(C(=O)CSc2nc3ccccc3[nH]2)cc1OC | 19.1 | 52.6 | 
O=C(CSc1nc2ccccc2[nH]1)c1ccccc1 | 38.5 |  | inactive
Cc1ccc(C(=O)CSc2nc3ccccc3[nH]2)cc1 | 34.5 | 40 | 
COc1ccccc1C(=O)CSc1nc2ccccc2[nH]1 | 36.1 | 34.9 | 
O=c1[nH]cc(F)c(=O)[nH]1 [FLUOROURACIL] | 15.8 |  | 
COc1ccc(C(=O)CSc2nc3ccccc3[nH]2)cc1O | 33 | 49.7 | 
O=C(CSc1nc2ccccc2[nH]1)c1ccc2c(c1)OCO2 | 36.8 | 51.2 | 
O=C(CSc1nc2ccccc2[nH]1)c1ccc(Br)cc1 | 43 |  | inactive
O=C(CSc1nc2ccccc2[nH]1)c1ccc(O)cc1 | 19.2 |  | inactive
O=C(CSc1nc2ccccc2[nH]1)c1cccs1 | 23.9 | 55.6 | 
COc1ccc(C(=O)CSc2nc3ccccc3[nH]2)c(OC)c1OC | 18.8 | 50.1 | 
O=C(CSc1nc2ccccc2[nH]1)c1ccc([N+](=O)[O-])cc1 | 57 |  | inactive
COc1ccc(C(=O)CSc2nc3ccccc3[nH]2)cc1 | 25.2 | 52.5 | 
CCOc1ccc(C(=O)CSc2nc3ccccc3[nH]2)cc1 | > 100 | 55.1 | 
O=C(CSc1nc2ccccc2[nH]1)c1ccc(F)cc1 | 78.7 |  | inactive
O=C(CSc1nc2ccccc2[nH]1)c1ccco1 | 24.6 | 56.8 | 
